Experiment [1] has as its system Candida tropicalis. The experiment in a line: Antifungal activity against Candida tropicalis after 2 days by broth microdilution method in presence of 1 M osmotic stabilizer sorbitol. The experiment is classed as functional. The note with it: 48 h. A general note: Broth dilution looks for growth in wells or tubes with falling amounts of substance.
For experiment [2], the system named is Candida tropicalis. The experiment in a line: Antifungal activity against Candida tropicalis by two fold serial dilution method. It counts as functional. The method, boiled down: (§1)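 Broth microdilution MIC following CLSI M27-A2 with twofold serial dilutions; strains ATCC 18804 (C. albicans), ATCC 22019 (C. parapsilosis), ATCC 750 (C. tropicalis), ATCC 32608 (C. gattii), kept on Sabouraud dextrose agar at 4 °C. Amphotericin B and trimethoprim/sulfamethoxazole served as positive controls.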

Experiment [3] deals with Jurkat. The experiment in a line: Anticancer activity against human Jurkat cells after 48 hrs by MTT assay. The experiment is classed as functional, cell-based. The method, boiled down: (§2)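 HL60 and Jurkat leukemia lines plated at 50,000 and 100,000 cells/well respectively and pre-incubated 24 h at 37 °C, 5% CO2. Compounds dissolved in DMSO and tested over a concentration range of […] for 48 h. Viability read by MTT reduction (4 h), formazan dissolved in acidic isopropanol, OD 590 nm. Values normalized to 0.05% DMSO control; IC50 taken graphically from dose-effect curves. Triplicate, three separate days.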
(In general: Tetrazolium dyes change colour on reduction, which living cells bring about.)

Experiment [4] has as its system MCF7. The experiment in a line: Anticancer activity against human MCF7 cells after 48 hrs by sulforhodamine B assay. It counts as functional, cell-based. The gist of the method:
(§3)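 Solid tumour lines from NCI (NCI colorimetric protocol), seeded and pre-incubated 24 h at 37 °C, 5% CO2, then exposed to compounds for 48 h. Proteins fixed with trichloroacetic acid, stained with sulforhodamine B, dye dissolved in 10 mM Tris, absorbance at 515 nm compared against initial-density control wells. IC50 from dose-response curves built with 1:2 serial dilutions; duplicate, repeated at least three times.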
On the technique in general: In SRB staining, fixed cells bind dye roughly in proportion to their protein.

Experiment [5] has as its system Paracoccidioides brasiliensis. The experiment in a line: Antifungal activity against Paracoccidioides brasiliensis Pb18 after 10 days by broth microdilution method in presence of 1 M osmotic stabilizer sorbitol. It counts as functional. The note with it: 240 h.
The subject of experiment [6] is Candida albicans. The experiment in a line: Antifungal activity against Candida albicans by two fold serial dilution method. It counts as functional. The gist of the method:
as §1

The subject of experiment [7] is Candida parapsilosis. Nature of the experiment: Antifungal activity against Candida parapsilosis by two fold serial dilution method. It counts as functional. The note with it: Lodderomyces parapsilosis. The method, boiled down:
as §1

Experiment [8] deals with UACC-62. The experiment in a line: Anticancer activity against human UACC62 cells after 48 hrs by sulforhodamine B assay. The experiment is classed as functional, cell-based. The gist of the method:
as §3

Experiment [9] concerns Paracoccidioides brasiliensis. The experiment in a line: Antifungal activity against Paracoccidioides brasiliensis Pb18 by serial dilution method. The experiment is classed as functional.
Experiment [10] deals with Cryptococcus gattii species complex. Nature of the experiment: Antifungal activity against Cryptococcus gattii by two fold serial dilution method after 3 days by broth microdilution method in presence of 1 M osmotic stabilizer sorbitol. It counts as functional, Cryptococcus bacillisporus. The note with it: 72 h.
The test system is the same in experiment [11]. Nature of the experiment: Antifungal activity against Cryptococcus gattii by two fold serial dilution method. The experiment is classed as functional, Cryptococcus bacillisporus. The gist of the method:
as §1

Experiment [12] relates to HL-60. The experiment in a line: Anticancer activity against human HL60 cells after 48 hrs by MTT assay. It counts as functional, cell-based. The gist of the method: as §2
The test system of experiment [13] is TK-10. Nature of the experiment: Anticancer activity against human TK10 cells after 48 hrs by sulforhodamine B assay. The experiment is classed as functional, cell-based. The gist of the method: as §3
[14] abbreviates: Homo sapiens, HL-60, 48 h, read-out: IC50.
[15] abbreviates: Homo sapiens, MCF7, 48 h, read-out: IC50.
The mark [16] stands for this setting: Homo sapiens, UACC-62, 48 h, read-out: IC50.
Where [17] appears, read: Homo sapiens, TK-10, 48 h, read-out: IC50.
Where [18] appears, read: Homo sapiens, Jurkat, 48 h, read-out: IC50.

≈ marks a conversion by molar mass, not a printed value. Bounds are passed on as bounds.

Turning to `Cc1ccc(C(=O)/C=C/c2ccc3ncccc3c2)cc1`, the MIC (commonly the lowest concentration found to suppress growth) in [1] was more than 31.2 µg/mL; in experiment [2] it was more than 500 µg/mL; in [5], 7.8 µg/mL; in experiment [6], more than 500 µg/mL; in experiment [7], more than 500 µg/mL; in experiment [9] it was 7.8 µg/mL (≈ 28.5 µM). Besides, the MIC in experiment [10] was more than 31.2 µg/mL; in experiment [11] it was more than 500 µg/mL. The IC50 (in general, the midpoint of a concentration-inhibition curve) in experiment [3] (jurkat) is “Not Active”; in experiment [4] (mcf7), “Not Active”; in [8] (uacc-62), “Not Active”; in experiment [12] (setting [14]) it was 8.28 µg/mL (≈ 30.3 µM); in [13] (tk-10), “Not Active”.
As for `O=C(/C=C/c1ccc2ncccc2c1)c1ccccc1`, the MIC in experiment [2] is more than 500 µg/mL; in [6], more than 500 µg/mL; in [7], more than 500 µg/mL; in experiment [11] it was 125 µg/mL (≈ 482 µM). The IC50 result is “Not Active” in experiment [3] (jurkat); 1.1 µg/mL (≈ 4.24 µM) in [4] (setting [15]); 3.83 µg/mL (≈ 14.8 µM) in experiment [8] (setting [16]); “Not Active” in [12] (hl-60); 7 µg/mL (≈ 27 µM) in experiment [13] (setting [17]).
With `COc1ccc(C(=O)/C=C/c2ccc3ncccc3c2)cc1`, the MIC was more than 500 µg/mL in experiment [2]; more than 500 µg/mL in [6]; more than 500 µg/mL in [7]; 62.5 µg/mL (≈ 216 µM) in [9]; more than 500 µg/mL in experiment [11]. Moreover, the IC50 in [3] (setting [18]) was 19.6 µg/mL (≈ 67.7 µM); in experiment [4] (setting [15]) it was 0.19 µg/mL (≈ 0.657 µM); in experiment [8] (setting [16]), 22.5 µg/mL (≈ 77.8 µM); in experiment [12] (setting [14]), 12.6 µg/mL (≈ 43.5 µM); in experiment [13] (tk-10), “Not Active”.
For the compound `O=C(/C=C/c1ccc2ncccc2c1)c1ccc([N+](=O)[O-])cc1`, the MIC in experiment [2] is more than 500 µg/mL; in experiment [6], more than 500 µg/mL; in [7], more than 500 µg/mL; in experiment [9], 500 µg/mL (≈ 1640 µM); in [11] it was more than 500 µg/mL.
`O=C(/C=C/c1ccc2ncccc2c1)c1ccc(F)cc1`: the MIC in experiment [1] was more than 31.2 µg/mL; in experiment [2] it was more than 500 µg/mL; in experiment [5] it was 7.8 µg/mL; in experiment [6], more than 500 µg/mL; in experiment [7], more than 500 µg/mL; in experiment [9], 7.8 µg/mL (≈ 28.1 µM). Further, the MIC in experiment [10] is more than 31.2 µg/mL; in experiment [11] it was 500 µg/mL (≈ 1800 µM). Besides, the IC50 in [3] (setting [18]) is 26.5 µg/mL (≈ 95.6 µM); in [4] (setting [15]) it was 6.3 µg/mL (≈ 22.7 µM); in experiment [8] (setting [16]), 5.6 µg/mL (≈ 20.2 µM); in [12] (setting [14]) it was 20.8 µg/mL (≈ 75 µM); in experiment [13] (setting [17]), 1 µg/mL (≈ 3.61 µM).
With `O=C(/C=C/c1ccc2ncccc2c1)c1ccc(Br)cc1`, the MIC in experiment [2], in experiment [6], in experiment [7], in experiment [9] and in [11] was more than 500 µg/mL in each case.
As to `O=C(/C=C/c1ccc2ncccc2c1)c1ccc(Cl)cc1`, the MIC in [2] was more than 500 µg/mL; in experiment [6], more than 500 µg/mL; in experiment [7] it was more than 500 µg/mL; in experiment [9], 62.5 µg/mL (≈ 213 µM); in experiment [11], more than 500 µg/mL. Besides, the IC50 was 15 µg/mL (≈ 51.1 µM) in [3] (setting [18]); 0.96 µg/mL (≈ 3.27 µM) in [4] (setting [15]); “Not Active” in [8] (uacc-62); 8.8 µg/mL (≈ 30 µM) in experiment [12] (setting [14]); “Not Active” in experiment [13] (tk-10).
With `O=C(/C=C/c1ccc2c(ccc[n+]2[O-])c1)c1ccccc1`, the MIC in experiment [2] was more than 500 µg/mL; in experiment [6], more than 500 µg/mL; in experiment [7], more than 500 µg/mL; in experiment [9], 62.5 µg/mL (≈ 227 µM); in [11], 250 µg/mL (≈ 908 µM). Further, the IC50 result was “Not Active” in [3] (jurkat); “Not Active” in experiment [4] (mcf7); “Not Active” in experiment [8] (uacc-62); 4.9 µg/mL (≈ 17.8 µM) in experiment [12] (setting [14]); “Not Active” in [13] (tk-10).
In the case of `Cc1ccc(C(=O)/C=C/c2ccc3c(ccc[n+]3[O-])c2)cc1`, the MIC is more than 500 µg/mL in experiment [2]; more than 500 µg/mL in [6]; more than 500 µg/mL in experiment [7]; 125 µg/mL (≈ 432 µM) in experiment [9]; 500 µg/mL (≈ 1730 µM) in experiment [11]. Also, the IC50 in experiment [3] (setting [18]) turned out to be 32.5 µg/mL (≈ 112 µM); in experiment [4] (setting [15]) it was 8.3 µg/mL (≈ 28.7 µM); in experiment [8] (setting [16]), 5.3 µg/mL (≈ 18.3 µM); in experiment [12] (setting [14]), 20.3 µg/mL (≈ 70.2 µM); in experiment [13] (setting [17]) it was 1 µg/mL (≈ 3.46 µM).

Values taken from ChEMBL document CHEMBL1828502, “Quinolinyl and quinolinyl N-oxide chalcones: synthesis, antifungal and cytotoxic activities” (Eur J Med Chem, 2011).
